Measured values: ChEMBL document CHEMBL1955842, “Substituent effects on P2-cyclopentyltetrahydrofuranyl urethanes: design, synthesis, and X-ray studies of potent HIV-1 protease inhibitors” (Bioorg Med Chem Lett, 2012)
pEC50, pIC50, pKi: −log10 of the molar value.

How the values were obtained:
[1] = system: Human immunodeficiency virus 1; assay: Antiviral activity against HIV1 MDR/G harboring protease L10I, V11I, T12E, I15V, L19I, R41K, M46L, L63P, A71T, V82A, and L90M mutant infected in PHA-PBM cells assessed as inhibition of p24 Gag protein production; type: functional, organism-based; conditions: Human immunodeficiency virus 1, MDR/G, PBMC
Method in brief: (§1)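 EC50 measured against each isolate. Assays run in duplicate. Values are means (±1 standard deviation) from two or three independent experiments. Fold-change for each isolate is its EC50 relative to the EC50 for wild-type HIV-1ERS104pre.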

[2] = system: Human immunodeficiency virus 1; assay: Antiviral activity against HIV1 MDR/B harboring protease L10I, K14R, L33I, M36I, M46I, F53I, K55R, I62V, L63P, A71V, G73S, V82A, L90M, I93L mutant infected in PHA-PBM cells assessed as inhibition of p24 Gag protein production; type: functional, organism-based; conditions: Human immunodeficiency virus 1, MDR/B, PBMC; method in brief: as §1
[3] = system: Human immunodeficiency virus 1; assay: Antiviral activity against HIV1 MDR/C harboring protease L10I, I15V, K20R, L24I, M36I, M46L, I54V, I62V, L63P, K70Q, V82A, and L89 mutant infected in PHA-PBM cells assessed as inhibition of p24 Gag protein production; type: functional, organism-based; conditions: Human immunodeficiency virus 1, MDR/C, PBMC; method in brief: as §1
[4] = system: Human immunodeficiency virus 1; assay: Antiviral activity against HIV1 MDR/TM harboring protease L10I, K14R, R41K, M46L, I54V, L63P, A71V, V82A, L90M, I93L mutant infected in PHA-PBM cells assessed as inhibition of p24 Gag protein production; type: functional, organism-based; conditions: Human immunodeficiency virus 1, MDR/TM, PBMC; method in brief: as §1
Protease = Protease (Human immunodeficiency virus 1, UniProt Q9YQ12); assay: Inhibition of HIV1 protease using hexapeptide Ac-Thr-Ile-Nle-Nle-Gln-Arg-NH2 as substrate by fluorimetric assay
Sequence of Protease (Q9YQ12 whole entry): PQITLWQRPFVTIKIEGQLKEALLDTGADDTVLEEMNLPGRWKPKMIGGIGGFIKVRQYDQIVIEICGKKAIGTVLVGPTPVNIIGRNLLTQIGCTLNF

[5] = system: Human immunodeficiency virus 1; assay: Antiviral activity against HIV1 […] infected in human MT2 cells by MTT assay; type: functional, organism-based; conditions: Human immunodeficiency virus 1, MT2
Method in brief: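 MT-2 human T-lymphoid cells (2 × 10^3) infected with 100 TCID50 of HIV-1LAI and cultured with inhibitor present. IC50 read out by MTT assay.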

[6] = system: Human immunodeficiency virus 1; assay: Ratio of EC50 for HIV1 MDR/C harboring protease L10I, I15V, K20R, L24I, M36I, M46L, I54V, I62V, L63P, K70Q, V82A, and L89 mutant to EC50 for HIV1 ERS104 harboring wild type protease; type: functional
Method in brief: (§2)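 Fold-change: EC50 against each multidrug-resistant HIV-1 isolate divided by EC50 against wild-type HIV-1ERS104pre. Assays run in duplicate; values are means (±1 standard deviation) from two or three independent experiments.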

[7] = system: Human immunodeficiency virus 1; assay: Antiviral activity against wild type HIV1 ERS104 infected in PHA-PBM cells assessed as inhibition of p24 Gag protein production; type: functional, organism-based; conditions: Human immunodeficiency virus 1, ERS104, PBMC; method in brief: as §1
[8] = system: Human immunodeficiency virus 1; assay: Ratio of EC50 for HIV1 MDR/G harboring protease L10I, V11I, T12E, I15V, L19I, R41K, M46L, L63P, A71T, V82A, and L90M mutant to EC50 for HIV1 ERS104 harboring wild type protease; type: functional; method in brief: as §2
[9] = system: Human immunodeficiency virus 1; assay: Ratio of EC50 for HIV1 MDR/TM harboring protease L10I, K14R, R41K, M46L, I54V, L63P, A71V, V82A, L90M, I93L mutant to EC50 for HIV1 ERS104 harboring wild type protease; type: functional; method in brief: as §2
[10] = system: Human immunodeficiency virus 1; assay: Ratio of EC50 for HIV1 MDR/B harboring protease L10I, K14R, L33I, M36I, M46I, F53I, K55R, I62V, L63P, A71V, G73S, V82A, L90M, I93L mutant to EC50 for HIV1 ERS104 harboring wild type protease; type: functional; method in brief: as §2

Row | Structure (SMILES) | pEC50 [1] | pEC50 [2] | pEC50 [3] | pEC50 [4] | pKi (Protease) | pIC50 [5] | Ratio EC50 [6] | pEC50 [7] | Ratio EC50 [8] | Ratio EC50 [9] | Ratio EC50 [10]
1 | CC(C)CN(C[C@@H](O)[C@H](Cc1ccccc1)NC(=O)O[C@H]1CO[C@H]2OCC[C@H]21)S(=O)(=O)c1ccc(N)cc1 | 7.96 | 7.72 | 7.96 | 7.55 |  |  |  |  |  |  | 
2 | COc1ccc(S(=O)(=O)N(CC(C)C)C[C@@H](O)[C@H](Cc2ccccc2)NC(=O)O[C@@H]2C[C@@H]3[C@H](NC(C)=O)CO[C@@H]3C2)cc1 |  |  |  |  | 11.13 | 7.60 |  |  |  |  | 
3 | COc1ccc(S(=O)(=O)N(CC(C)C)C[C@@H](O)[C@H](Cc2ccccc2)NC(=O)O[C@@H]2C[C@@H]3[C@@H](NC(C)=O)CO[C@@H]3C2)cc1 |  |  |  |  | 11.12 | 7.51 |  |  |  |  | 
4 | COC(=O)N[C@@H]1CO[C@@H]2C[C@H](OC(=O)N[C@@H](Cc3ccccc3)[C@H](O)CN(CC(C)C)S(=O)(=O)c3ccc(OC)cc3)C[C@H]12 | 7.41 | 7.12 | 7.52 | 7.13 |  | 8.80 | 1 | 7.54 | 1 | 3 | 3
5 | COC(=O)N[C@H]1CO[C@@H]2C[C@H](OC(=O)N[C@@H](Cc3ccccc3)[C@H](O)CN(CC(C)C)S(=O)(=O)c3ccc(OC)cc3)C[C@H]12 | 7.70 | 7.74 | 7.82 | 7.62 | 11.40 | 8.34 | 5 | 8.52 | 7 | 8 | 6
6 | COc1ccc(S(=O)(=O)N(CC(C)C)C[C@@H](O)[C@H](Cc2ccccc2)NC(=O)O[C@@H]2C[C@@H]3[C@H](NS(C)(=O)=O)CO[C@@H]3C2)cc1 |  |  |  |  | 10.49 | 7.55 |  |  |  |  | 
7 | COc1ccc(S(=O)(=O)N(CC(C)C)C[C@@H](O)[C@H](Cc2ccccc2)NC(=O)O[C@@H]2C[C@@H]3[C@@H](NS(C)(=O)=O)CO[C@@H]3C2)cc1 |  |  |  |  | 9.74 | 7.30 |  |  |  |  | 
8 | COc1ccc(S(=O)(=O)N(CC(C)C)C[C@@H](O)[C@H](Cc2ccccc2)NC(=O)O[C@@H]2C[C@@H]3[C@@H](OC(=O)N(C)C)CO[C@@H]3C2)cc1 |  |  |  |  | 10.70 | 8.33 |  |  |  |  | 
